Results from ChEMBL document CHEMBL5325427.
Converted amounts (≈) assume the structure as drawn. The source made the active and inactive calls. No cut-off for these calls is given here.

Experiments:
Vero C1008 = assay: Cytotoxicity against African green monkey Vero E6 cells measured after 72 hrs by crystal violet staining based analysis; type: toxicity, cell-based; conditions: chlorocebus sabaeus, vero c1008, 72 h
How it was run: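 Vero-E6 cells were seeded at 3 × 10^5 cells/mL, grown 24 h at 37 °C with 5% CO2, then given graded compound concentrations in triplicate for 72 h. Stocks were made in 10% DMSO in DMEM. Cells were fixed in 10% formalin, stained with 0.1% crystal violet, dissolved in methanol and read at A570. CC50 was taken by nonlinear regression of log concentration versus normalised response against untreated cells.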

[1] = Selectivity index, ratio of CC50 for African green monkey Vero E6 cells to IC50 for antiviral activity against SARS-CoV-2 NRC-03-nhCoV infected in african green monkey Vero E6 cells; type: toxicity, cell-based, Vero C1008; conditions: read-out: Ratio CC50/IC50
[2] = tested on: Middle East respiratory syndrome-related coronavirus; assay: Antiviral activity against MERS-CoV NRCE-HKU270 infected in Vero E6 cells assessed as inhibition of viral growth; type: functional, organism-based; conditions: NRCE-HKU270, Vero C1008
[3] = Selectivity index, ratio of CC50 for African green monkey Vero E6 cells to IC50 for antiviral activity against MERS-CoV NRCE-HKU270 infected in Vero E6 cells; type: toxicity, cell-based, Vero C1008; conditions: read-out: Ratio CC50/IC50
[4] = biological target: Replicase polyprotein 1ab (Severe acute respiratory syndrome coronavirus 2, UniProt P0DTD1); assay: Inhibition of recombinant SARS CoV-2 PL protease assessed as deubiquitination activity using ubiquitinated fluorogenic as substrate incubated for 2 hrs followed by substrate addition for 1 hr by synergy TM HTX microplate reader analysis
[5] = Aqueous solubility of the compound in PBS buffer at pH 7.4 at 200 uM by microplate reader method; type: physicochemical
[6] = Stability in CD-1 mouse liver microsomes assessed as half life at 1 uM in presence of NADPH by LC-MS-MS analysis; type: ADME, Microsome
[7] = Stability in human liver microsomes assessed as half life at 1 uM in presence of NADPH by LC-MS-MS analysis; type: ADME, Microsome
[8] = Stability in human microsomes assessed as compound remaining at 1 uM measured after 60 mins in absence of NADPH by LC-MS-MS analysis; type: ADME, Microsome; conditions: read-out: Stability
How it was run: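 Compound was incubated in liver microsomes without NADPH. Percent remaining was measured after 60 min.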

SARS-CoV-2 [9] = assay: Antiviral activity against SARS CoV-2 HCoV-19/Egypt/NRC-1/2020 infected in human Caco-2 cells assessed as reduction in viral ORFb1 RNA expression at 20 ug/ml pre-infected with virus for 1 hr followed by cell addition for 1 hr and measured after 1 to 12 hrs by RT-PCR analysis; type: functional, organism-based; conditions: Severe acute respiratory syndrome coronavirus 2, dose 20.0 µg/ml, time 3-14 hrs
SARS-CoV-2 [10] = assay: Antiviral activity against SARS CoV-2 HCoV-19/Egypt/NRC-1/2020 infected in human Caco-2 cells assessed as inhibition of ORFb1 RNA at 20 ug/ml pre-infected with virus for 1 hr followed by cell addition for 1 hr and measured after 1 to 12 hrs by RT-PCR analysis relative to control; type: functional; conditions: Severe acute respiratory syndrome coronavirus 2, HCoV-19/Egypt/NRC-1/2020, Caco-2, time 3-14 hrs
SARS-CoV-2 [11] = assay: Antiviral activity against SARS CoV-2 infected in human Caco-2 cells assessed as reduction in OAS1 expression at 20 ug/ml preincubated with cells for 24 hrs followed by viral infection and measured after 3 to 12 hrs by real-time PCR assay; type: functional, organism-based; conditions: Severe acute respiratory syndrome coronavirus 2, dose 20.0 µg/ml, time lower 27.0 hrs, time upper […]
[12] = Toxicity in Balb/c mouse assessed as effect on body weight loss at 12.5 to 25 mg/kg, ip administered as multiple dose measured upto 15 days; type: organism-based; conditions: in vivo, 360 h, dose 12.5-25 mg/kg, time < 15 day
How it was run: (§1)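 Female Balb/c mice were randomised to vehicle (0.5% DMSO in PBS) or 12.5 or 25 mg/kg intraperitoneally daily for 14 days, then followed 12 days after treatment. Body weight, haematology and blood chemistry were compared with vehicle controls; n = 3–5.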

[13] = Toxicity in Balb/c mouse assessed as change in histological variation in liver at 12.5 to 25 mg/kg by H and E staining based analysis; type: organism-based; conditions: in vivo, dose 12.5-25 mg/kg
How it was run: (§2)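 After the 14-day daily intraperitoneal dosing (12.5 or 25 mg/kg, female Balb/c), liver, kidney, spleen, heart and lung were fixed 24 h in 10% neutral-buffered formalin and paraffin-embedded. Sections of 4 μm were stained with H&E. Lesions were scored nil 0, mild 1, moderate 2, severe 3.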

[14] = Toxicity in Balb/c mouse assessed as change in histological variation in spleen at 12.5 to 25 mg/kg by H and E staining based analysis; type: organism-based; conditions: in vivo, dose 12.5-25 mg/kg; how it was run: as §2
[15] = Toxicity in Balb/c mouse assessed as change in histological variation in kidney at 12.5 to 25 mg/kg by H and E staining based analysis; type: organism-based; conditions: in vivo, dose 12.5-25 mg/kg; how it was run: as §2
[16] = Toxicity in Balb/c mouse assessed as histological changes in liver by measuring toxicity score at 25 mg/kg by H and E staining based analysis; type: organism-based; conditions: in vivo; how it was run: as §2
[17] = Toxicity in Balb/c mouse assessed as histological changes in spleen by measuring toxicity score at 12.5 to 25 mg/kg by H and E staining based analysis; type: organism-based; conditions: in vivo, dose 12.5-25 mg/kg
[18] = Toxicity in Balb/c mouse assessed as histological changes in lung by measuring toxicity score at 12.5 to 25 mg/kg by H and E staining based analysis; type: organism-based; conditions: in vivo, dose 12.5-25 mg/kg; how it was run: as §2
[19] = Toxicity in Balb/c mouse assessed as effect on ALT at 12.5 to 25 mg/kg; type: organism-based; conditions: in vivo, dose 12.5-25 mg/kg; how it was run: as §1
[20] = Toxicity in Balb/c mouse assessed as effect on AST at 12.5 to 25 mg/kg; type: organism-based; conditions: in vivo, dose 12.5-25 mg/kg; how it was run: as §1
[21] = Toxicity in Balb/c mouse assessed as effect on ALP at 12.5 to 25 mg/kg; type: organism-based; conditions: in vivo, dose 12.5-25 mg/kg; how it was run: as §1
[22] = Toxicity in Balb/c mouse assessed as effect on gamma GT at 12.5 to 25 mg/kg; type: organism-based; conditions: in vivo, dose 12.5-25 mg/kg; how it was run: as §1
[23] = Toxicity in Balb/c mouse assessed as effect on total bilirubin at 12.5 to 25 mg/kg; type: organism-based; conditions: in vivo, dose 12.5-25 mg/kg; how it was run: as §1
[24] = Toxicity in Balb/c mouse assessed as effect on albumin at 12.5 to 25 mg/kg; type: organism-based; conditions: in vivo, dose 12.5-25 mg/kg; how it was run: as §1
[25] = Toxicity in Balb/c mouse assessed as effect on urea at 12.5 to 25 mg/kg; type: organism-based; conditions: in vivo, dose 12.5-25 mg/kg; how it was run: as §1
SARS-CoV-2 [26] = assay: Antiviral activity against SARS- CoV-2 infected in Vero E6 cells assessed as viral adsorption pretreated with cells for 24 hrs followed by viral infection and measured after 1 hr by crystal violet staining based analysis relative to control; type: functional, Severe acute respiratory syndrome coronavirus 2; conditions: time 25 hrs
SARS-CoV-2 [27] = assay: Antiviral activity against SARS- CoV-2 infected in Vero E6 cells assessed as viral replication pretreated with cells for 24 hrs followed by viral infection for 1 hr and measured after 1 hr by plaque assay relative to control; type: functional, Severe acute respiratory syndrome coronavirus 2; conditions: time 26 hrs
SARS-CoV-2 [28] = assay: Antiviral activity against SARS- CoV-2 infected in Vero E6 cells assessed as virucidal activity pretreated with cells for 24 hrs followed by viral infection for 1 hr and measured after 1 hr by plaque assay relative to control; type: functional, Severe acute respiratory syndrome coronavirus 2; conditions: time 26 hrs

## COc1ccc2[nH]c3c(c2c1)C[C@]1(OC)CC[C@H]2c4[nH]c5ccccc5c4CCN2[C@@H]1C3
Vero C1008
  CC50: 55.63 µg/mL (≈ 130 µM)
[1]
  selectivity ratio: 4.6
[2]
  IC50: 6.21 µg/mL (≈ 14.5 µM)
[3]
  selectivity ratio: 8.96
[4]
  IC50: 386 µM
[5]
  solubility at 200 µM: 166 µM (≈ 71 µg/mL)
[6]
  t1/2: > 1 h
[7]
  t1/2: > 1 h
[8]
  remaining at 1 h, 1 µM: 102%
SARS-CoV-2 [9]
  Activity: Active
SARS-CoV-2 [10]
  inhibition at 20 µg/mL: > 70%
SARS-CoV-2 [11]
  Activity: Active
[12]
  Activity: Non-Toxic
[13]
  Activity: Non-Toxic
[14]
  Activity: Non-Toxic
[15]
  Activity: Non-Toxic
[16]
  Activity: 0
[17]
  Activity: 0
[18]
  Activity: 0
[19]
  Activity: Non-Toxic
[20]
  Activity: Non-Toxic
[21]
  Activity: Non-Toxic
[22]
  Activity: Non-Toxic
[23]
  Activity: Non-Toxic
[24]
  Activity: Non-Toxic
[25]
  Activity: Non-Toxic
SARS-CoV-2 [26]
  Activity: 2.5%
SARS-CoV-2 [27]
  Activity: 8.5%
SARS-CoV-2 [28]
  Activity: >90%
